One data set relates to MDA-MB-468. As to the kind of experiment: Cytotoxicity against human MDA-MB-468 cells after 48 hrs by SRB assay. The data set is classed as functional. The following applies: MDA-MB-468, 48 h. Put shortly:
(§1)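 5000–10,000 cells/well preincubated 24 h at 37 °C, 5% CO2, with TCA-fixed time-zero wells. Fivefold serial dilutions (100 to 0.0064 µM) and a DMSO-matched medium control, exposed 48 h. Fixed in 10% TCA for 60 min at 4 °C, stained with 0.4% SRB in 1% acetic acid, solubilized in 10 mM Tris base, read at 515–564 nm. GI50 from variable-slope sigmoidal fits; triplicates, at least two independent experiments.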
Background: The SRB assay estimates cell density from bound dye.

Data set [1] in a line: Cytotoxicity against human 184B5 cells after 48 hrs by SRB assay. The class given is cell-based. Put shortly: as §1
Data set [2] relates to MCF7. As to the kind of experiment: Cytotoxicity against human MCF7 cells after 48 hrs by SRB assay. The class given is functional. The following applies: MCF7, 48 h. Put shortly:
as §1

Data set [3] is described as follows: Cytotoxicity against human MCF10A cells after 48 hrs by SRB assay. The data set is classed as cell-based, MCF-10A. Put shortly: as §1
The subject of data set [4] is MCF7. Kind of data set: Induction of apoptosis in human MCF7 cells assessed as cell death at 20 uM after 24 hrs. The data set is classed as functional. Put shortly:
(§2)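 MCF7 cells grown in RPMI 1640 with 10% FBS and 2 mM L-glutamine at 37 °C, 5% CO2. Treated 24 h, with DMSO-only medium as negative control. 2.0 × 10⁶ cells harvested, fixed in ice-cold 70% ethanol at −20 °C, and stained 30 min at 37 °C with PI mix (100 µg/mL PI, RNase A, 0.3% NP-40, 0.1% sodium citrate). DNA content read by flow cytometry; apoptotic fraction taken from DNA histograms.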

In data set [5] the test system is MCF7. Kind of data set: Induction of apoptosis in human MCF7 cells assessed as cell death at 40 uM after 24 hrs. The class given is functional. Put shortly:
as §2

The test system of data set [6] is MCF7. Kind of data set: Cell cycle arrest in human MCF7 cells assessed as accumulation at S phase at 20 uM by flow cytometry. The data set is classed as functional. Put shortly:
(§3)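 MCF7 (RPMI 1640, 10% FBS, 2 mM L-glutamine) or MCF10A (mammary epithelial basal medium plus MEGM supplements) treated 24 h at 20 or 40 µM with DMSO vehicle controls. 2.0 × 10^6 cells fixed in ice-cold 70% ethanol at -20 °C, then stained 30 min at 37 °C with 100 µg/mL PI, RNase A, 0.3% NP-40 and 0.1% sodium citrate. Phase fractions taken from DNA-content histograms.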
A general note: Flow cytometry measures light scatter and fluorescence of single cells or particles in a stream.

The subject of a further data set is MCF-10A. Kind of data set: Cell cycle arrest in human MCF10A cells assessed as decrease in at S phase at 20 uM by flow cytometry. The class given is functional, cell-based. Put shortly:
as §3

Data set [7] relates to MCF7. Kind of data set: Cell cycle arrest in human MCF7 cells assessed as accumulation at S phase at 40 uM by flow cytometry. The data set is classed as functional. Put shortly:
as §3

Data set [8] concerns MCF7. Kind of data set: Cell cycle arrest in human MCF7 cells assessed as accumulation at G2/M phase at 20 uM by flow cytometry. The data set is classed as functional. Put shortly:
as §3

Data set [9] has as its system MCF7. Kind of data set: Cell cycle arrest in human MCF7 cells assessed as accumulation at G1/G0 phase at 20 uM by flow cytometry. The class given is functional. Put shortly:
as §3

The subject of data set [10] is MCF7. As to the kind of experiment: Cell cycle arrest in human MCF7 cells assessed as accumulation at G2/M phase at 40 uM by flow cytometry. The class given is functional. Put shortly:
as §3

Data set [11] concerns MCF7. Kind of data set: Cell cycle arrest in human MCF7 cells assessed as accumulation at G1/G0 phase at 40 uM by flow cytometry. The class given is functional. Put shortly:
as §3

Data set [12] has as its system MCF7. Kind of data set: Induction of apoptosis in human MCF7 cells assessed as cell death. The data set is classed as functional, cell-based.

Active and inactive are the calls of the source. No cut-off for these calls is given here.

As usually defined, the GI50 is the concentration that inhibits growth by half. Higher therefore signals lower sensitivity of the cells. For `NC(=S)N/N=C1/C(=O)N(CN2CCN(c3ccnc4cc(C(F)(F)F)ccc34)CC2)c2ccccc21`, the values for the concentration for 50% growth inhibition (GI50) in the data set on MDA-MB-468 and with MCF7 [2] were 10.3 µM and 13.9 µM, respectively. The results for the GI50 at 48 h in [1] and in data set [3] were 20.2 µM and 22.6 µM, respectively.
Consider `NC(=S)N/N=C1/C(=O)N(CN2CCN(c3ccnc4cc(Cl)ccc34)CC2)c2cc(Br)ccc21`, for which the GI50 in the data set on MDA-MB-468 turned out to be 11.2 µM; in the data set on MCF7 [2], 11.4 µM. For the same compound, the values for the GI50 at 48 h in data set [1] and in data set [3] were 13.1 µM and 22.1 µM, respectively.
The matching figures for `NC(=S)N/N=C1\C(=O)Nc2cccc(Br)c21`: 21.2 µM, 14.8 µM, 22.6 µM and 21.4 µM.
For `NC(=S)N/N=C1/C(=O)N(CN2CCN(c3ccnc4cc(C(F)(F)F)ccc34)CC2)c2cc(Br)ccc21`, the GI50 in the data set on MDA-MB-468 came out at 39.6 µM; in the data set on MCF7 [2], 35.5 µM. Besides, the GI50 at 48 h was found to be 21.4 µM in data set [1] and 26.9 µM in [3].
The matching figures for `NC(=S)N/N=C1/C(=O)N(CN2CCN(c3ccnc4cc(Cl)ccc34)CC2)c2ccccc21`: 20.6 µM, 23 µM, 28.8 µM and 27.7 µM.
The matching figures for `NC(=S)N/N=C1/C(=O)N(CN2CCN(c3ccnc4cc(Cl)ccc34)CC2)c2cc(Cl)ccc21`: 26.5 µM, 22.5 µM, 41.3 µM and 64.6 µM.
The matching figures for `O=C1C(=O)N(CN2CCN(c3ccnc4cc(Cl)ccc34)CC2)c2cc(Br)ccc21`: 35.8 µM, 17.6 µM, 33.2 µM and 17.9 µM.
Consider `NC(=S)N/N=C1/C(=O)N(CN2CCN(c3ccnc4cc(Cl)ccc34)CC2)c2cccc(Cl)c21`, for which the GI50 in the data set with MDA-MB-468 stood at 57.6 µM; with MCF7 [2], 57.5 µM. Further, the GI50 at 48 h in [1] was 20.7 µM; in data set [3], 19.8 µM.
In the case of `O=C1C(=O)N(CN2CCN(c3ccnc4cc(C(F)(F)F)ccc34)CC2)c2cccc(Br)c21`, the concentration for 50% growth inhibition (GI50) in the data set on MDA-MB-468 was 52.2 µM; in the data set on MCF7 [2], 66.8 µM. In addition, the values for the GI50 at 48 h in [1] and in data set [3] were 49.7 µM and 37.9 µM, respectively.
Consider `NC(=S)N/N=C1/C(=O)N(CN2CCN(c3ccnc4cc(C(F)(F)F)ccc34)CC2)c2cc(Cl)ccc21`, for which the concentration for 50% growth inhibition (GI50) was found to be 11 µM in the data set on MDA-MB-468 and 24.6 µM with MCF7 [2]. For the same compound, the results for the GI50 at 48 h in data set [1] and in data set [3] were 20.1 µM and 38.8 µM, respectively.
Regarding `NC(=S)N/N=C1\C(=O)Nc2cccc(Cl)c21`, the 50% growth inhibitory concentration (GI50) in the data set with MDA-MB-468 came out at 24 µM; in the data set with MCF7 [2], 30.2 µM. The 50% growth inhibitory concentration (GI50) at 48 h in data set [1] is 25.9 µM; in data set [3] it was 28.7 µM.
In the case of `O=C1C(=O)N(CN2CCN(c3ccnc4cc(Cl)ccc34)CC2)c2cccc(Cl)c21`, the values for the concentration for 50% growth inhibition (GI50) in the data set with MDA-MB-468 and with MCF7 [2] were 37.8 µM and 39.1 µM, respectively. Moreover, the concentration for 50% growth inhibition (GI50) at 48 h in data set [1] was determined as 77.7 µM; in data set [3], 25.6 µM.
For `O=C1C(=O)N(CN2CCN(c3ccnc4cc(C(F)(F)F)ccc34)CC2)c2ccccc21`, the concentration for 50% growth inhibition (GI50) in the data set on MDA-MB-468 is 15.3 µM; in the data set on MCF7 [2] it was 34 µM. The concentration for 50% growth inhibition (GI50) at 48 h in [1] was 43.9 µM; in data set [3], 70 µM.
`O=C1C(=O)N(CN2CCN(c3ccnc4cc(C(F)(F)F)ccc34)CC2)c2cc(Cl)ccc21`: the concentration for 50% growth inhibition (GI50) was 26.1 µM in the data set with MDA-MB-468 and 15.8 µM with MCF7 [2]. For the same compound, the GI50 at 48 h stood at 25.2 µM in [1] and 32.8 µM in data set [3].
The matching figures for `NC(=S)/N=N/c1c(O)[nH]c2ccccc12`: 35.5 µM, 36.9 µM, 60.4 µM and 88.8 µM.
The matching figures for `O=C1C(=O)N(CN2CCN(c3ccnc4cc(Cl)ccc34)CC2)c2cc(Cl)ccc21`: 36.6 µM, 26.1 µM, 47.5 µM and 67.8 µM.
Turning to `O=C1C(=O)N(CN2CCN(c3ccnc4cc(Cl)ccc34)CC2)c2ccccc21`, the GI50 stood at 37.9 µM in the data set with MDA-MB-468 and 48.3 µM in the data set with MCF7 [2]. Further, the values for the GI50 at 48 h in [1] and in data set [3] were 71.7 µM and 45.9 µM, respectively.
The matching figures for `NC(=S)N/N=C1/C(=O)N(CN2CCN(c3ccnc4cc(Cl)ccc34)CC2)c2cccc(Br)c21`: 40.4 µM, 46.6 µM, 46.4 µM and 29.4 µM.
The matching figures for `NC(=S)N/N=C1\C(=O)Nc2cc(Cl)ccc21`: 17.7 µM, 17.2 µM, 40.8 µM and 48.5 µM.
`CCN(CC)CCCC(C)Nc1ccnc2cc(Cl)ccc12` (stereo unspecified) [CHLOROQUINE]: the GI50 at 48 h was determined as 76.1 µM in [1] and 81.3 µM in [3].
As for `O=C1C(=O)N(CN2CCN(c3ccnc4cc(C(F)(F)F)ccc34)CC2)c2cccc(Cl)c21`, the GI50 in the data set on MDA-MB-468 stood at 28.4 µM; with MCF7 [2] it was 16.9 µM. Besides, the 50% growth inhibitory concentration (GI50) at 48 h stood at 47.4 µM in data set [1] and 24 µM in [3].
As for `O=C1C(=O)N(CN2CCN(c3ccnc4cc(C(F)(F)F)ccc34)CC2)c2cc(Br)ccc21`, the 50% growth inhibitory concentration (GI50) in the data set with MDA-MB-468 was 24.8 µM; in the data set on MCF7 [2], 28.1 µM. The figures for the GI50 at 48 h in [1] and in [3] were 21.8 µM and 24.4 µM, respectively.
`NC(=S)N/N=C1/C(=O)N(CN2CCN(c3ccnc4cc(C(F)(F)F)ccc34)CC2)c2cccc(Cl)c21`: the result in the data set on MCF7 [4] and with MCF7 [5] was Active. The Activity stood at 17% in the data set with MCF7 [6]; 16% with MCF7 [7]; 12% in the data set on MCF7 [8]; 64% in the data set with MCF7 [9]; 11% in the data set with MCF7 [10]; 65% in the data set on MCF7 [11]. The outcome with MCF-10A was inactive. Also, the GI50 is 23 µM in the data set on MDA-MB-468 and 21.6 µM in the data set with MCF7 [2]. For the same compound, the GI50 at 48 h came out at 87.8 µM in [1] and 51.7 µM in data set [3].
Regarding `O=C1C(=O)N(CN2CCN(c3ccnc4cc(Cl)ccc34)CC2)c2cccc(Br)c21`, the Activity in the data set with MCF7 [4] is 6%; in the data set on MCF7 [5], 10%; in the data set on MCF7 [6] it was 18%; in the data set on MCF7 [7], 14%; in the data set with MCF7 [12] it was “Dose-dependent effect”; in the data set with MCF7 [8] it was 14%. Also, the Activity in the data set with MCF7 [9] turned out to be 63%; with MCF7 [10] it was 12%; with MCF7 [11], 64%. Further, the outcome in the data set on MCF-10A was inactive. Besides, the GI50 with MDA-MB-468 is 15.9 µM; with MCF7 [2], 15.1 µM. For the same compound, the concentration for 50% growth inhibition (GI50) at 48 h in [1] stood at 49 µM; in data set [3], 65.6 µM.
As to `NC(=S)N/N=C1\C(=O)Nc2cc(Br)ccc21`, the 50% growth inhibitory concentration (GI50) in the data set on MDA-MB-468 stood at 18.6 µM; in the data set with MCF7 [2], 17.9 µM. The GI50 at 48 h in [1] was 34.9 µM; in [3], 32 µM.
Regarding `NC(=S)N/N=C1/C(=O)N(CN2CCN(c3ccnc4cc(C(F)(F)F)ccc34)CC2)c2cccc(Br)c21`, the GI50 with MDA-MB-468 came to 30.4 µM; in the data set on MCF7 [2] it was 50.6 µM. Moreover, the GI50 at 48 h in [1] was 26.4 µM; in data set [3], 30.6 µM.

Values taken from ChEMBL document CHEMBL1156913, “Design and synthesis of anti-breast cancer agents from 4-piperazinylquinoline: a hybrid pharmacophore approach” (Bioorg Med Chem, 2010).
